The subject of assay [1] is Saccharomyces cerevisiae. Briefly: Resistance index, ratio of MIC80 for Saccharomyces cerevisiae AD over-expressing Candida albicans MDR1 to MIC80 for Saccharomyces cerevisiae AD1-8u(-). In kind it is functional. The method in brief:
(§1)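 MIC80 of the transporter-overexpressing strain and the AD1-8u− control strain each measured after 48 h growth at 30 °C over 0.15−80 μM inhibitor, read by OD600. MIC80 is the concentration cutting growth by 80% versus the no-inhibitor control. Resistance index = overexpressing-strain MIC80 divided by control-strain MIC80.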

Assay [2] has as its system Saccharomyces cerevisiae. Briefly: Potentiation of fluconazole-induced antifungal activity against Saccharomyces cerevisiae AD1-8u(-) by checkerboard method. The assay is classed as functional. The procedure, abridged:
(§2)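 CLSI checkerboard in YEPD: 10^4 cells per well, grown 48 h at 30 °C, OD read. Fluconazole 0.15−800 μM was crossed with inhibitor 0.15−800 μM. Run on control AD1-8u− and on strains overexpressing CaCdr1p or CaMdr1p. FIC of each agent = MIC in combination / MIC alone; FICI = sum of both FICs.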

For assay [3], the system named is Saccharomyces cerevisiae. The experiment in a line: Potentiation of fluconazole-induced antifungal activity against Saccharomyces cerevisiae AD1-8u(-) assessed as as ratio of MIC80 of fluconazole in combinantion with compound to MIC80 of fluconazole alone by checkerboard method. In kind it is functional. The method in brief:
as §2

Assay [4] has as its system Saccharomyces cerevisiae. Briefly: Resistance index, ratio of MIC80 for Saccharomyces cerevisiae AD over-expressing Candida albicans CDR1 to MIC80 for Saccharomyces cerevisiae AD1-8u(-). The assay is classed as functional. The method in brief:
as §1

Assay [5] has as its system Candida albicans. The experiment in a line: Inhibition of Candida albicans CDR1 expressed in Saccharomyces cerevisiae AD assessed as ratio of MIC80 of fluconazole in combinantion with compound to MIC80 of fluconazole alone for Saccharomyces cerevisiae AD by checkerboard method. The procedure, abridged:
as §2

Assay [6] relates to Candida albicans. The experiment in a line: Inhibition of Candida albicans CDR1 transporter expressed in Saccharomyces cerevisiae AD cells assessed as nile red accumulation at 70 uM after 30 mins by flow cytometric analysis relative to control. In kind it is cell-based. Details: Activity: scale not given: the % may be the effect or the level left. The procedure, abridged:
(§3)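 S. cerevisiae AD strains overexpressing CaCdr1p (AD-CDR1) or CaMdr1p (AD-MDR1) were grown at 30 °C from OD600 0.1 to 0.25. They were resuspended as a 5% suspension in YEPD:water 1:2. Nile Red (7 μM final) was given ± inhibitor (70 μM) for 30 min at 30 °C. Accumulation was read by flow cytometry on 10 000 cells. Means ± SD, three independent experiments.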

The subject of assay [7] is Candida albicans. The experiment in a line: Inhibition of Candida albicans CDR1 expressed in Saccharomyces cerevisiae AD assessed as potentiation of fluconazole-induced antifungal activity against Saccharomyces cerevisiae AD by checkerboard method. The procedure, abridged:
as §2

Assay [8] has as its system Saccharomyces cerevisiae. The experiment in a line: Potentiation of fluconazole-induced antifungal activity against Saccharomyces cerevisiae AD1-8u(-) assessed as ratio of MIC80 of compound in combinantion with fluconazole to MIC80 of compound alone by checkerboard method. The assay is classed as functional. The procedure, abridged:
as §2

Assay [9] relates to Candida albicans. The experiment in a line: Inhibition of Candida albicans MDR1 transporter expressed in Saccharomyces cerevisiae AD cells assessed as nile red dye accumulation at 70 uM after 30 mins by flow cytometric analysis relative to control. In kind it is cell-based. Set-up: Activity: scale not given: the % may be the effect or the level left. The method in brief: as §3
On the technique in general: In flow cytometry, cells or beads pass a laser one at a time.

Assay [10] relates to Saccharomyces cerevisiae. The experiment in a line: Antifungal activity against Saccharomyces cerevisiae AD over-expressing Candida albicans MDR1 transporter after 48 hrs. In kind it is functional. The procedure, abridged:
(§4)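 S. cerevisiae AD1-8u− derivative overexpressing the transporter, grown in YEPD at 30 °C. Cells (10^4) incubated 48 h at 30 °C with a range of inhibitor concentrations […]; growth read as OD600. Growth without inhibitor taken as 100%; MIC80 is the concentration decreasing growth by 80%. Means ± SD of three independent experiments.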

Assay [11] has as its system Candida albicans. The experiment in a line: Inhibition of Candida albicans MDR1 expressed in Saccharomyces cerevisiae AD assessed as ratio of MIC80 of compound in combinantion with fluconazole to MIC80 of compound alone for Saccharomyces cerevisiae AD by checkerboard method. The procedure, abridged:
as §2

The test system of assay [12] is Saccharomyces cerevisiae. Briefly: Antifungal activity against Saccharomyces cerevisiae AD over-expressing Candida albicans CDR1 transporter after 48 hrs. In kind it is functional. The method in brief:
as §4

Assay [13] has as its system Candida albicans. The experiment in a line: Inhibition of Candida albicans MDR1 expressed in Saccharomyces cerevisiae AD assessed as potentiation of fluconazole-induced antifungal activity against Saccharomyces cerevisiae AD by checkerboard method. The procedure, abridged:
as §2

Assay [14] concerns Candida albicans. The experiment in a line: Inhibition of Candida albicans CDR1 expressed in Saccharomyces cerevisiae AD assessed as ratio of MIC80 of compound in combinantion with fluconazole to MIC80 of compound alone for Saccharomyces cerevisiae AD by checkerboard method. The method in brief: as §2
The test system of assay [15] is Saccharomyces cerevisiae. The experiment in a line: Antifungal activity against Saccharomyces cerevisiae AD1-8u(-) after 48 hrs. The assay is classed as functional. The procedure, abridged:
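Growth inhibition of transporter-deleted control S. cerevisiae AD1-8u− over […]; 10^4 cells grown in YEPD for 48 h at 30 °C. OD600 was read and growth without inhibitor was set as 100%. MIC80 is the concentration cutting growth by 80%. Means ± SD from three independent experiments.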

Assay [16] deals with Candida albicans. Briefly: Inhibition of Candida albicans MDR1 expressed in Saccharomyces cerevisiae AD assessed as ratio of MIC80 of fluconazole in combinantion with compound to MIC80 of fluconazole alone for Saccharomyces cerevisiae AD by checkerboard method. The procedure, abridged: as §2

Structures are written as SMILES. Converted amounts (≈) assume the structure as drawn. The source made the active and inactive calls. The rule behind the calls is not given here.

Broadly, the MIC80 is an inhibitory concentration at the 80% level, which refers to growth in some studies and to a panel of isolates in others. Take `C=C1[C@@H](OC(=O)C(C)CC)[C@H]2[C@@H](O)[C@](C)(OC(C)=O)C[C@]2(O)C(=O)[C@@H](C)/C=C/C(C)(C)[C@H](OC(C)=O)[C@H](OC(C)=O)[C@H]1OC(=O)c1ccccc1` (stereo partly specified): the Ratio in the assay with Saccharomyces cerevisiae [1] amounted to 0.87; in the assay with Saccharomyces cerevisiae [3] it was 1; with Saccharomyces cerevisiae [4] it was 0.9; with Candida albicans [5], 1; with Saccharomyces cerevisiae [8] it was 1; with Candida albicans [11], 1. In addition, the Ratio with Candida albicans [14] is 0.5; in the assay on Candida albicans [16] it was 1. For the same compound, the figures for the “fractional inhibitory concentration index (FICI)” value in the assay with Saccharomyces cerevisiae [2], in the assay with Candida albicans [7] and with Candida albicans [13] were 2, 1.5 and 2, respectively. For the same compound, the Activity came out at 64% in the assay with Candida albicans [6] and 65% in the assay on Candida albicans [9]. Besides, the MIC80 in the assay on Saccharomyces cerevisiae [10] was 629 µM (≈ 450 µg/mL); against Saccharomyces cerevisiae [12] it was 681 µM (≈ 487 µg/mL); against Saccharomyces cerevisiae [15], 719 µM (≈ 514 µg/mL).

For the compound `C=C1[C@@H](OC(C)=O)[C@H]2[C@@H](OC(=O)COC(=O)c3ccccc3)[C@](C)(OC(C)=O)C[C@]2(O)C(=O)[C@@H](C)/C=C/C(C)(C)[C@H](OC(C)=O)[C@H](OC(C)=O)[C@H]1OC(=O)C(C)C`, the Ratio was determined as 1.2 in the assay on Saccharomyces cerevisiae [1]; 1 with Saccharomyces cerevisiae [3]; 1.2 in the assay with Saccharomyces cerevisiae [4]; 0.2 with Candida albicans [5]; 1 in the assay on Saccharomyces cerevisiae [8]; 1 with Candida albicans [11]. Further, the Ratio in the assay on Candida albicans [14] and in the assay with Candida albicans [16] was 1 throughout. In addition, the “fractional inhibitory concentration index (FICI)” value turned out to be 2 in the assay with Saccharomyces cerevisiae [2], 1.2 in the assay on Candida albicans [7] and 2 in the assay on Candida albicans [13]. Moreover, the Activity in the assay with Candida albicans [6] worked out at 92%. For the same compound, the values for the MIC80 with Saccharomyces cerevisiae [10], in the assay with Saccharomyces cerevisiae [12] and with Saccharomyces cerevisiae [15] were 411 µM (≈ 329 µg/mL), 416 µM (≈ 333 µg/mL) and 324 µM (≈ 259 µg/mL), respectively.

In the case of `CC(=O)O[C@H]1[C@@H](OC(C)=O)C(C)(C)/C=C/[C@@](C)(O)C(=O)[C@@]2(O)C[C@@](C)(OC(C)=O)[C@H](OC(C)=O)[C@@H]2[C@H]2OC(=O)CC[C@@]2(OC(C)=O)[C@@H]1OC(=O)C(C)C`, the Ratio in the assay on Saccharomyces cerevisiae [1] was found to be 1.01; in the assay on Saccharomyces cerevisiae [3] it was 1; in the assay on Saccharomyces cerevisiae [4], 1.04; in the assay on Candida albicans [5], 1; in the assay with Saccharomyces cerevisiae [8], 1; in the assay with Candida albicans [11], 0.5. Moreover, the results for the Ratio in the assay on Candida albicans [14] and in the assay on Candida albicans [16] were 1 and 0.5, respectively. Moreover, the entries for the “fractional inhibitory concentration index (FICI)” value with Saccharomyces cerevisiae [2], in the assay with Candida albicans [7] and in the assay with Candida albicans [13] were 2, 2 and 1, respectively. For the same compound, the Activity with Candida albicans [6] is 85%; with Candida albicans [9] it was 79%. For the same compound, the MIC80 against Saccharomyces cerevisiae [10] stood at 691 µM (≈ 522 µg/mL); with Saccharomyces cerevisiae [12], 711 µM (≈ 537 µg/mL); in the assay with Saccharomyces cerevisiae [15], 682 µM (≈ 515 µg/mL).

In the case of `C=C1[C@@H](OC(C)=O)[C@H]2[C@@H](OC(C)=O)[C@](C)(O)C[C@]2(OC(C)=O)C(=O)[C@H](C)/C=C/C(C)(C)C(=O)[C@H](OC(=O)C(C)C)[C@H]1OC(C)=O`, the inhibition entry with Candida albicans [6] and in the assay with Candida albicans [9] was “inactive” throughout.

In the case of `C=C1[C@@H](OC(=O)c2ccccc2)[C@H]2[C@@H](O)[C@](C)(OC(C)=O)C[C@]2(O)C(=O)[C@@H](C)/C=C/C(C)(C)[C@H](OC(C)=O)[C@H](OC(C)=O)[C@H]1OC(=O)c1ccccc1`, the inhibition result in the assay with Candida albicans [6] and in the assay on Candida albicans [9] was “inactive” throughout.

For `C=C1[C@@H](OC(C)=O)[C@H]2[C@@H](OC(=O)c3ccccc3)[C@@H](C)C[C@]2(O)[C@H](O)[C@H](C)/C=C/C(C)(C)C(=O)[C@H](OC(=O)C(C)C)[C@H]1OC(C)=O`, the Ratio stood at 0.85 in the assay on Saccharomyces cerevisiae [1]; 1 in the assay on Saccharomyces cerevisiae [3]; 0.9 with Saccharomyces cerevisiae [4]; 1 in the assay with Candida albicans [5]; 1 in the assay on Saccharomyces cerevisiae [8]; 1 with Candida albicans [11]. The Ratio in the assay with Candida albicans [14] and in the assay with Candida albicans [16] was 1 in each case. The “fractional inhibitory concentration index (FICI)” value with Saccharomyces cerevisiae [2], with Candida albicans [7] and in the assay on Candida albicans [13] was 2 throughout. In addition, in the assay with Candida albicans [9], the Activity is 74%. The MIC80 is 679 µM (≈ 436 µg/mL) with Saccharomyces cerevisiae [10], 710 µM (≈ 456 µg/mL) against Saccharomyces cerevisiae [12] and 792 µM (≈ 509 µg/mL) in the assay with Saccharomyces cerevisiae [15].

The values are drawn from ChEMBL document CHEMBL4052591, “Evaluation of Jatrophane Esters from Euphorbia spp. as Modulators of Candida albicans Multidrug Transporters” (2017).
